UHRF1 MBD2 ctr – UHRF1 methyl-DNA binding inhibition; inhibition, % at 4.4 µM; 370,000 compounds, 0.75% hits; UHRF1 binding to methylated oligo, TR-FRET; Q96T88; in the data active = inhibition above about 21%;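 note: UHRF1 SRA domain binding a hemimethylated CpG hairpin DNA probe; 0% = median of test compound wells and 100% = reference inhibitor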
Target sequence (Q96T88 whole entry, looked up, the tested form may be a part): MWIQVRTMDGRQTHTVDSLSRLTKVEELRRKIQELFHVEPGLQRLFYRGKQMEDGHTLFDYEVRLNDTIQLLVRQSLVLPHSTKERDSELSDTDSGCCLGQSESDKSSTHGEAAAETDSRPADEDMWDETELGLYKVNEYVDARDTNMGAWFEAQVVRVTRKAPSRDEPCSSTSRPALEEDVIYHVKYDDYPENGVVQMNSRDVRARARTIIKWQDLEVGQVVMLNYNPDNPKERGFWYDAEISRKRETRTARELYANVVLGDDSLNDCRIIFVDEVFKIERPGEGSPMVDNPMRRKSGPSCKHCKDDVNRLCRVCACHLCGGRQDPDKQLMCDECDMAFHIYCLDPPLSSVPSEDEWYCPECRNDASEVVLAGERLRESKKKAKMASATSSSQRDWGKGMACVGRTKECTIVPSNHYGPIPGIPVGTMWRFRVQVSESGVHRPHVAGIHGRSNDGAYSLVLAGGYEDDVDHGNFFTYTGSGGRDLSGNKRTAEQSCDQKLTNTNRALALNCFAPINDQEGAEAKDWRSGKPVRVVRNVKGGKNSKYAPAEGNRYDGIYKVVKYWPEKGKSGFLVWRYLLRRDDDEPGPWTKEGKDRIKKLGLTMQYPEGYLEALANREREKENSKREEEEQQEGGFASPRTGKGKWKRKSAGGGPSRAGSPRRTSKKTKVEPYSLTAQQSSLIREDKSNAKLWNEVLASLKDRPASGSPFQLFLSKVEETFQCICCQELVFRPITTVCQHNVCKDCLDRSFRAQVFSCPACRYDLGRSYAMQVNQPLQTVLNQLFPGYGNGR
MBD2 DNA inh – inhibitors of human MBD2 binding to methylated oligonucleotide | TR-FRET | inhibition, % at 4.4 µM | 370,000 compounds, 0.31% hits | AID 686964; in the data active = inhibition above about 13%
TDP2 absorb – TDP2 (human) inhibition, absorbance primary screen | inhibition, % at 12.8 µM | recombinant TDP2, T5PNP hydrolysis, p-nitrophenol absorbance 415 nm | AID 720702 | O95551 | 370,000 compounds, 0.34% hits;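 active = inhibition above the mean of all tested compounds plus 3 SD, set per campaign, cut at about 25% in these data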;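 note: 0% = DMSO with enzyme and 100% = buffer with substrate but no TDP2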
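Assay system: recombinant human TDP2 / Reagent: T5PNP substrate at 5 mM, a TopII-DNA adduct mimic / Measured by: epi absorbance from released p-nitrophenol / Evaluation: % inhibition relative to enzyme-containing and enzyme-free wells / Control set: enzyme-free and DMSO wells / Replicates: each compound tested once, singlicate / Schedule: enzyme reaction with compound for 2 h at 37 °C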
LEDGF integ inh – blocks HIV-1 LEDGF/p75-dependent DNA integration; 370,000 compounds, 0.64% hits; inhibition, % at 3.7 µM; TR-FRET IN-LEDGF/p75 DNA integration, Eu/Cy5; AID 743269;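 active = inhibition above the screen-wide mean plus 3 SD, cut at about 13% in these data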;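 note: signal is the Cy5 over europium emission ratio at 671 and 618 nm; 0% = plate median of compound wells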
An asterisk follows results filed as active. A selection: hits, their analogues and other compounds. The true share with any hit is near 1.6%.

SMILES	UHRF1 MBD2 ctr	MBD2 DNA inh	TDP2 absorb	LEDGF integ inh
CCN(CC)C(=O)Oc1ccc2oc(=O)cc(-c3cc4cccc(OC)c4o3)c2c1	21*	4	-12	-1
CC(=O)Nc1ccc(C(=O)NCCc2ccccc2)cc1	21*	3	15	1
CCOc1ccc(NC(=O)Nc2nnc(CC)s2)cc1	-1	-1	3	-2
Cc1ccc(N=Cc2ccc(O)cc2O)cc1F	-2	-9	-20	37*
CC(C)OC(=O)CSc1nc2ccccc2s1	23*	10	4	3
CCc1ccc(C2(C)SC(NC(C)=O)=NN2C(C)=O)cc1 (stereo not given)	4	0	-17	1
CCc1ccc(NC(=O)CN(c2ccc3c(c2)OCO3)S(=O)(=O)c2c(C)noc2C)cc1	33*	1	-10	3
COc1ccccc1Cc1c(C(C)(C)C)nc2c3ccccc3ccn12	23*	6	1	2
CC1(C(=O)Nc2cccc(Oc3ccccc3)c2)CCN1Cc1ccccc1OC(F)F (stereo not given)	1	-1	5	1
COC1(OC)C(/C=C/c2ccc(C)cc2)C(C#N)(C#N)C1(OC)OC (stereo not given)	21*	8	4	1
CCCCS(=O)(=O)N1CCC(C(=O)Oc2ccccc2OC)CC1	2	4	1	2
COc1ccc(-c2nc3c(c(SCC(=O)Nc4cccc(O)c4)n2)Cc2c(CO)cnc(C)c2O3)cc1	-1	1	-10	14*
O=[N+]([O-])c1cc(-c2ccccc2)cc([N+](=O)[O-])c1O	-9	-11	6	1
O=C(CC1Sc2ccccc2NC1=O)NCc1ccc(Cl)cc1 (stereo not given)	28*	-2	15	-2
CCCc1nc2ccc(Br)cn2c1Cc1ccccc1	23*	4	-5	4
Cc1ccc(NC(=O)C(NS(=O)(=O)c2cccc3nsnc23)C(C)C)nc1 (stereo not given)	0	-4	0	3
COc1ccc(-c2cc(=O)c3c(OC)c(OC)c(OC)c(OC)c3o2)cc1	0	-2	9	-1
COc1ccc(Br)c(C=O)c1OS(=O)(=O)c1ccc(C)cc1	-2	-1	3	16*
CCCCCCCCCCCC(=O)N/N=C/c1ccco1	27*	11	-5	4
Cc1ccc(-c2cn3c(=S)[nH]nc3s2)cc1	2	-3	-7	2
COc1cccc(NC(=O)CN(C)C(=O)CNC(=O)c2sc3ccccc3c2Cl)c1	21*	8	-11	5
CCCCn1c(N)c(N(CC(C)C)C(=O)c2cc3c(s2)CCCCC3)c(=O)[nH]c1=O	57*	-3	2	1
CCOC(=O)C1=CN(Cc2cccc(F)c2)S(=O)(=O)N(CC)C1c1ccc(Br)cc1F (stereo not given)	21*	13	-11	12
C#CCN1C(=O)S/C(=C\c2ccc(-c3ccc(C(=O)O)cc3C)o2)C1=O	41*	12	2	9
O=C1CCCC2=C1C(c1ccc(Br)cc1)c1c([nH]c(=S)[nH]c1=O)N2 (stereo not given)	1	0	7	8
SMILES	UHRF1 MBD2 ctr	MBD2 DNA inh	TDP2 absorb	LEDGF integ inh
Cc1nc(Cl)c(C(=O)NC(C)(C)C)c(C)c1Cl	47*	4	2	-4
CCOc1ccc(C(=O)NCC(C)NC(=O)c2ccc(OCC)cc2)cc1 (stereo not given)	24*	6	-25	4
COC(=O)c1ccc(CN(c2ccccc2Cl)S(C)(=O)=O)cc1	30*	-5	-10	-4
CSc1ccccc1C(=O)N1CCN(c2ccc(F)cc2)CC1	-3	4	17	-2
NC(=O)C[n+]1ccc(/C=N/O)cc1	26*	6	0	2
O=C(Nc1ccccc1Br)c1ccc2nccnc2c1	-6	-5	12	5
N#Cc1ccc2[nH]c(CO)c(-c3ccccc3)c2c1	-1	3	-2	2
COc1cc(NC(=O)CSc2nnnn2Cc2ccc3c(c2)OCO3)cc(OC)c1	24*	13	4	4
CCCCCCCCN1C(=O)[C@H](CC(=O)NCC2CCCCC2)C[C@@]2(C(=O)OCC)CCCC=C12	1	-1	-10	1
COc1ccc(NC(=O)CS(=O)CC(=O)Nc2ccc(NC(C)=O)cc2)cc1 (stereo not given)	-2	1	2	-2
COc1ccc(/C(C)=N/Nc2ncc(Cl)cc2Cl)c(O)c1	24*	6	-2	1
C/C(=N\NC(=O)CSc1nc2nc(C)cc(C)n2n1)c1ccccc1	4	-5	-16	-2
CC(=O)NC(c1ccco1)c1cc(Cl)c2ccccc2c1O (stereo not given)	0	1	1	-1
CCC(C)COC(c1ccccc1)(c1ccccc1)C(Oc1nc(C)cc(C)n1)C(=O)O (stereo not given)	41*	1	4	0
CNC(=S)Nc1cc(OC)c(NC(=O)c2ccco2)cc1OC	43*	-5	8	-2
COc1ccc(-n2cnnc2SCC(=O)Nc2nc(C)c(Cl)cc2Cl)cc1	-1	-5	14	3
C[C@H](CS)C(=O)N1CCC[C@H]1C(=O)O	1	3	7	84*
Cn1c(SCc2c(Cl)cccc2Cl)nnc1-c1ccc2nonc2c1	2	2	1	-4
C=CCNC(=O)c1ccc(N(CC=C)S(C)(=O)=O)cc1	7	-1	-3	0
CC(C)N1CCC(N2CCN(Cc3cccc4nonc34)CC2CCO)CC1 (stereo not given)	79*	-2	6	-13
Cc1cccnc1NC(=O)CCNC(=O)c1ccc(Br)cc1	5	3	-2	-3
O=C(/C=C/c1ccco1)Nc1scc(-c2ccccc2)c1C(=O)O	20	4	12	2
C[C@H]1COc2cc(Br)ccc2S(=O)(=O)N1Cc1cn(CC2CCCCC2)nn1	-3	-1	4	5
Cc1cccc(N2CC(C(=O)Nc3ccc(S(=O)(=O)N4CCCCC4)cc3)CC2=O)c1C (stereo not given)	1	5	-8	-3
COc1ccc(CC(CC(=O)O)C(=O)NCc2ccccc2)cc1 (stereo not given)	-1	0	12	2
SMILES	UHRF1 MBD2 ctr	MBD2 DNA inh	TDP2 absorb	LEDGF integ inh
O=C(CCSc1ccccc1)Nc1ccccc1Br	26*	13	-2	2
COc1ccc(N2CCN(C(=O)CN(c3ccc(OC)cc3)S(=O)(=O)c3ccccc3)CC2)cc1	31*	8	14	6
O=C(CSc1nnc(-c2ccc(F)cc2)o1)NC1CCCCC1	35*	4	4	-4
Cn1c(=O)c2cccnc2c(=O)n1C	3	1	-8	-3
CC(C(=O)N1CCN(Cc2ccc3c(c2)OCO3)CC1)c1ccc([N+](=O)[O-])cc1 (stereo not given)	-1	2	2	-2
COc1ccccc1C(=O)NCc1n[nH]c(=S)n1Cc1ccccc1	44*	8	9	-3
CN(CC(=O)Nc1ccccc1Br)C(=O)c1cccc(S(=O)(=O)N2CCc3ccccc32)c1	1	2	7	1
CCCCn1nc(NC(=O)CC)c2cc3cc(OC)ccc3nc21	22*	11	-18	-2

Source: PubChem BioAssay (The Scripps Research Institute Molecular Screening Center)
